Test results from ChEMBL document CHEMBL1144420 (J Med Chem, 2005).

Columns and labels:
[1] = target: T1, Sodium-dependent dopamine transporter (Rattus norvegicus, UniProt P23977); experiment: Displacement of [3H]WIN-35428 from Dopamine transporter of rat caudate putamen; format: tissue-based
Procedure, shortened: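 Radioligand displacement binding to brain DAT, incubated at 0 °C.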

[2] = target: Sodium-dependent serotonin transporter (Rattus norvegicus, UniProt P31652); experiment: Displacement of [3H]paroxetine from Serotonin transporter of rat caudate putamen; format: tissue-based
Chain of Sodium-dependent serotonin transporter (P31652 whole entry): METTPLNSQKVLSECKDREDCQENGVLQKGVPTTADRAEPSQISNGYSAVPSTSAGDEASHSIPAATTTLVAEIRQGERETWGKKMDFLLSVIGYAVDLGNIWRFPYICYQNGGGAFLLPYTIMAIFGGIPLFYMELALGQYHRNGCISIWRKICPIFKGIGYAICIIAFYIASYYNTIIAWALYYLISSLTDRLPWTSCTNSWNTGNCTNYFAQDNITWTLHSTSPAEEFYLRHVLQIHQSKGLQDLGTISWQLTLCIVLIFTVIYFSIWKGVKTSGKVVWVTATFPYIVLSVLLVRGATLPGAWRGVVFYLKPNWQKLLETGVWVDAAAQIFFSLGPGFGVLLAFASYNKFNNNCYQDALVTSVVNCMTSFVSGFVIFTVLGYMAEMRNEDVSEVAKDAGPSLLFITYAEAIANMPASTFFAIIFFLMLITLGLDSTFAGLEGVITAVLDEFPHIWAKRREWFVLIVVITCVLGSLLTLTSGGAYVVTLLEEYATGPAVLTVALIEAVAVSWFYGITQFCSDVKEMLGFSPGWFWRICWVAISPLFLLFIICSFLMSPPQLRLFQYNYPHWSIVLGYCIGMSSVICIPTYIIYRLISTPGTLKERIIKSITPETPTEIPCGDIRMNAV

[3] = target: T1, Sodium-dependent dopamine transporter; experiment: Inhibition of [3H]dopamine uptake into rat striatal synaptosomes; format: functional, subcellular, Brain
Procedure, shortened: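 [3H]Dopamine uptake run at 33 °C, in a buffer whose ion concentrations differ from those of the binding assays.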

T1 sequence (P23977 whole entry): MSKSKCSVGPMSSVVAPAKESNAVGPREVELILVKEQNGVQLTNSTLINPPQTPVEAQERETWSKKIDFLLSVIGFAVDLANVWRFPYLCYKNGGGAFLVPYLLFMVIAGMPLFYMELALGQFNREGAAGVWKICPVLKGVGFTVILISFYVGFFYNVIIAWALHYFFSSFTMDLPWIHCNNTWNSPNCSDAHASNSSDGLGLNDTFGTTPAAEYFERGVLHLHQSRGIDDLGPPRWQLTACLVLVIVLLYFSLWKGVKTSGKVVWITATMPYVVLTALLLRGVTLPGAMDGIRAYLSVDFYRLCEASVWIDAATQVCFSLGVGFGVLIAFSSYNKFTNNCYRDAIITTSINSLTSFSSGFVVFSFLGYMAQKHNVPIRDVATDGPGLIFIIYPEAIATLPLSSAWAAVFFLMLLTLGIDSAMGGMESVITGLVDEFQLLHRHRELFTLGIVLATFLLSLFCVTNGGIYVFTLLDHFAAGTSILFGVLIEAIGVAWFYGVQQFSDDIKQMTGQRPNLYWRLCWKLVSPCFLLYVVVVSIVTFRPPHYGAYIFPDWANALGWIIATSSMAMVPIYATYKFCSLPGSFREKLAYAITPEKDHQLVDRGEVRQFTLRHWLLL

## CO[C@@H]1CC2CC(OC(c3ccccc3)c3ccc(Cl)cc3)CC1N2C (single isomer, unassigned)
[1]
  IC50: 750 nM
[2]
  IC50: > 100000 nM
[3]
  IC50: 519 nM

## COCO[C@H]1CC2C[C@H](OC(c3ccc(F)cc3)c3ccc(F)cc3)CC1N2C (stereo partly specified)
[1]
  IC50: 340 nM
[2]
  IC50: > 100000 nM
[3]
  IC50: 79.7 nM

## COCO[C@@H]1CC2C[C@H](OC(c3ccc(F)cc3)c3ccc(F)cc3)CC1N2C (stereo partly specified)
[1]
  IC50: 2500 nM
[2]
  IC50: 3500 nM
[3]
  IC50: 491 nM

## COCO[C@H]1CC2C[C@H](OC(c3ccccc3)c3ccccc3)CC1N2C (stereo partly specified)
[1]
  IC50: 4500 nM
[2]
  IC50: > 100000 nM
[3]
  IC50: 1080 nM

## CN1C2C[C@H](OC(c3ccccc3)c3ccc(Cl)cc3)CC1[C@@H](O)C2 (stereo partly specified)
[1]
  IC50: 600 nM
[2]
  IC50: > 100000 nM
[3]
  IC50: 39.1 nM

## CO[C@H]1CC2C[C@H](OC(c3ccccc3)c3ccc(Cl)cc3)CC1N2C (stereo partly specified)
[1]
  IC50: 32 nM
[2]
  IC50: > 100000 nM
[3]
  IC50: 179 nM

## CN1C2C[C@H](OC(c3ccc(F)cc3)c3ccc(F)cc3)CC1[C@@H](O)C2 (stereo partly specified)
[1]
  IC50: 12 nM
[2]
  IC50: 11000 nM
[3]
  IC50: 8.1 nM

## CN1C2CCCC1[C@@H](OC(c1ccc(F)cc1)c1ccc(F)cc1)C2 (stereo partly specified)
[1]
  IC50: 1130 nM
[2]
  IC50: > 2000 nM
[3]
  IC50: 199 nM

## CO[C@H]1CC2C[C@H](OC(c3ccccc3)c3ccccc3)CC1N2C (stereo partly specified)
[1]
  IC50: 276 nM
[2]
  IC50: > 100000 nM
[3]
  IC50: 139 nM

## CN1C2C[C@H](OC(c3ccc(F)cc3)c3ccc(F)cc3)CC1[C@H](O)C2 (stereo partly specified)
[1]
  IC50: 140 nM
[2]
  IC50: > 100000 nM
[3]
  IC50: 162 nM

## CN1C2CCCC1[C@H](OC(c1ccc(F)cc1)c1ccc(F)cc1)C2 (stereo partly specified)
[1]
  IC50: 900 nM
[2]
  IC50: > 100000 nM
[3]
  IC50: 347 nM

## CN1C2C[C@H](OC(c3ccccc3)c3ccccc3)CC1[C@@H](O)C2 (stereo partly specified)
[1]
  IC50: 1300 nM
[2]
  IC50: > 100000 nM
[3]
  IC50: 149 nM

## COCO[C@H]1CC2C[C@H](OC(c3ccccc3)c3ccc(Cl)cc3)CC1N2C (stereo partly specified)
[1]
  IC50: 400 nM
[2]
  IC50: > 100000 nM
[3]
  IC50: 194 nM

## CO[C@@H]1CC2CC(OC(c3ccc(F)cc3)c3ccc(F)cc3)CC1N2C (single isomer, unassigned)
[1]
  IC50: 95 nM
[2]
  IC50: > 10 nM
[3]
  IC50: 165 nM

## CO[C@H]1CC2C[C@H](OC(c3ccc(F)cc3)c3ccc(F)cc3)CC1N2C (stereo partly specified)
[1]
  IC50: 25 nM
[2]
  IC50: > 100000 nM
[3]
  IC50: 104 nM

## CO[C@@H]1CC2CC(OC(c3ccccc3)c3ccccc3)CC1N2C (single isomer, unassigned)
[1]
  IC50: 975 nM
[2]
  IC50: > 100000 nM
[3]
  IC50: 240 nM

## CO[C@@H]1CC2C[C@H](OC(c3ccc(F)cc3)c3ccc(F)cc3)CC1N2C (stereo partly specified)
[1]
  IC50: 10 nM
[2]
  IC50: 280 nM
[3]
  IC50: 12.4 nM
